According to ChEMBL document CHEMBL1149258, “Synthesis and structure-activity relationships of novel histamine H1 antagonists: indolylpiperidinyl benzoic acid derivatives” (J Med Chem, 2004):

Each molecule was assayed against Histamine H1 receptor (Cavia porcellus, UniProt P31389) (assay: Displacement of [3H]mepyramine from histamine H1 receptor in guinea pig cerebellum membranes). Details: not given.
Assay type: cell membranes, Membrane
In short: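 Guinea pig cerebellum membranes (160 µg/mL) incubated with 0.7 nM [3H]-mepyramine at 30 °C for 30 min, 0.5 mL final volume, ended by filtration. Nonspecific binding with 10 µM promethazine. At least six concentrations in duplicate; IC50 by nonlinear regression. Compound stocks 10^-2 M in DMSO, diluted in 50% DMSO.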

Chain of Histamine H1 receptor (P31389 whole entry): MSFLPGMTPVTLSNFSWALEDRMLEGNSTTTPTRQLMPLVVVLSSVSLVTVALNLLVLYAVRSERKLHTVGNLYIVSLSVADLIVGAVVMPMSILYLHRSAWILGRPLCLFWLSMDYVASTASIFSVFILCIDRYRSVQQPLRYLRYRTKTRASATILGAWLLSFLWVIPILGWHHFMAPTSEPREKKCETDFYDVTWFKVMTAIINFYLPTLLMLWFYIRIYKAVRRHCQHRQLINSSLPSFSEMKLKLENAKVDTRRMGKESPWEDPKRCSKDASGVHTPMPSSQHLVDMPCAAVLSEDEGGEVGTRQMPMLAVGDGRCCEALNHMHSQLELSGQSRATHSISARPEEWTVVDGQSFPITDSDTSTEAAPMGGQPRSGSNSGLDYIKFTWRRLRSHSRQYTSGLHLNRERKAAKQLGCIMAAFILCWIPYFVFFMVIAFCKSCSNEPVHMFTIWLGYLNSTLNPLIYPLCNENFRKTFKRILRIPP

Row | Compound | IC50
1 | O=C(O)c1ccccc1OCCN1CCC(c2cn(Cc3ccco3)c3cc(F)ccc23)CC1 | 0.037 µM (antagonist)
2 | O=C(O)c1ccccc1OCCN1CCC(c2cn(CCc3ccccn3)c3ccccc23)CC1 | 0.57 µM (antagonist)
3 | CCOCCn1cc(C2CCN(CCOc3ccccc3C(=O)O)CC2)c2cccc(C)c21 | 0.5 µM (antagonist)
4 | CCOCCn1cc(C2CCN(CCOc3ccc(C(C)=O)cc3C(=O)O)CC2)c2ccccc21 | 0.219 µM (antagonist)
5 | CCOCCn1cc(C2CCN(Cc3cccc(C(=O)O)c3)CC2)c2ccccc21 | 0.218 µM (antagonist)
6 | CCOCCn1cc(C2CCN(CCOc3ccccc3C(=O)O)CC2)c2cc(F)ccc21 | 0.1 µM (antagonist)
7 | O=C(O)c1ccccc1OCCN1CCC(c2cn(Cc3ccc(Cl)s3)c3cc(F)ccc23)CC1 | 0.028 µM (antagonist)
8 | O=C(O)c1ccccc1OCCN1CCC(c2cn(CCC3COCCO3)c3ccccc23)CC1 (stereo unspecified) | 0.39 µM (antagonist)

These molecules were tested against T1, Adrenergic receptor alpha-1 (Rattus norvegicus, UniProt P15823+P23944+P43140) (assay: Displacement of [3H]prazosin from adrenergic alpha-1 receptor in rat brain membranes). Details: not given.
T1 sequence (P15823 whole entry): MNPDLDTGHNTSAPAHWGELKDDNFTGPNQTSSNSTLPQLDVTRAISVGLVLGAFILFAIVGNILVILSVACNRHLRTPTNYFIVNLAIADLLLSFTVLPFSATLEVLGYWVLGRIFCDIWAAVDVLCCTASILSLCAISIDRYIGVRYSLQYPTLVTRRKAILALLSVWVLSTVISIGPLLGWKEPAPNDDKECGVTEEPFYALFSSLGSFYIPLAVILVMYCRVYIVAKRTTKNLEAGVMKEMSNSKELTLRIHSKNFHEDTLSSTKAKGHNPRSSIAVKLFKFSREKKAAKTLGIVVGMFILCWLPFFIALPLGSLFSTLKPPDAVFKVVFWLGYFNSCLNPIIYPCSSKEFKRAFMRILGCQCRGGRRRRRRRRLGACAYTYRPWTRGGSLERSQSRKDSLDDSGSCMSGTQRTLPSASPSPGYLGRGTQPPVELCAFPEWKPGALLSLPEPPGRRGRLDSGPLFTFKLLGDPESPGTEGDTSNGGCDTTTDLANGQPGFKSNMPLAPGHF
T1 sequence (P23944 whole entry): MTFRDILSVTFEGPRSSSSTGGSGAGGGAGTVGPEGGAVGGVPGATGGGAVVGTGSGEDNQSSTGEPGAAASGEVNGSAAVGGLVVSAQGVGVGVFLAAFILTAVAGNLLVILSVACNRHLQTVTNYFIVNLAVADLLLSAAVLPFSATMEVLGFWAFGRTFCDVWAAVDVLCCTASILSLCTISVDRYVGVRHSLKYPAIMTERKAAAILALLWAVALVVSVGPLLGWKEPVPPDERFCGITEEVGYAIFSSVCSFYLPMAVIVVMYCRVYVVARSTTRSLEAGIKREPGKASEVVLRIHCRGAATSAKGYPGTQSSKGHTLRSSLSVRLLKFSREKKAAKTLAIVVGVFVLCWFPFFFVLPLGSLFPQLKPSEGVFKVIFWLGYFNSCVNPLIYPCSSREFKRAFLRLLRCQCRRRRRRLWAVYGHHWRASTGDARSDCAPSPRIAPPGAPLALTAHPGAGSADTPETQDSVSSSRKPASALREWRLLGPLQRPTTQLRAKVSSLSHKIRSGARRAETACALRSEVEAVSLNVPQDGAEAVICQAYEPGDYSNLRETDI
T1 sequence (P43140 whole entry): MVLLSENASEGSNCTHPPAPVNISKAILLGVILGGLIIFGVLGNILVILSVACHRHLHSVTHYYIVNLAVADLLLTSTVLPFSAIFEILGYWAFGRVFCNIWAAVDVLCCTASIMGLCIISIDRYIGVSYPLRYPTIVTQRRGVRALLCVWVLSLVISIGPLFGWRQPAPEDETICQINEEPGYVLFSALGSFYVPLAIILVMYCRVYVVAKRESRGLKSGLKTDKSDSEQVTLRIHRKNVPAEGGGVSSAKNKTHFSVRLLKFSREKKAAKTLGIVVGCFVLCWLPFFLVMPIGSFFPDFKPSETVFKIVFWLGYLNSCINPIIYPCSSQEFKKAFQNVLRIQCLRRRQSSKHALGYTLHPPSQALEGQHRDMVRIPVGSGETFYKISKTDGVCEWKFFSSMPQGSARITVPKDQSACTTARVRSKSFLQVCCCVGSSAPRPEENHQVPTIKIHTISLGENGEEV
Assay type: cell membranes
In short: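 Rat brain membranes (340 µg protein/mL) with 0.25 nM [3H]-prazosin in 50 mM Tris-HCl pH 7.7, room temperature, 60 min, filtration. Nonspecific binding with 100 µM prazosin. Several concentrations run in duplicate; IC50 by nonlinear regression.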

Row | Compound | IC50 [µM]
9 | CCOCCn1cc(C2CCN(CCOc3cccc(C(=O)O)c3)CC2)c2ccccc21 | 2
10 | C=CCn1cc(C2CCN(CCOc3ccccc3C(=O)O)CC2)c2ccccc21 | > 10
11 | COCCn1cc(C2CCN(CCOc3ccccc3C(=O)O)CC2)c2ccccc21 | > 10
12 | COc1ccc(CN2CCC(c3cn(Cc4ccoc4)c4cc(F)ccc34)CC2)cc1C(=O)O | > 10
13 | O=C(O)c1ccccc1OCCN1CCC(c2cn(CC3CC3)c3ccccc23)CC1 | > 10
14 | COCCn1cc(C2CCN(Cc3ccc(OC)c(C(=O)O)c3)CC2)c2ccc(F)cc21 | > 10
15 | CCOCCn1cc(C2CCN(CCOc3ccc(C(=O)O)cc3)CC2)c2ccccc21 | 3
16 | COc1ccc(CN2CCC(c3cn(Cc4ccc(Cl)s4)c4cc(F)ccc34)CC2)cc1C(=O)O | > 10
17 | O=C(O)c1ccccc1OCCN1CCC(c2cn(Cc3ccco3)c3ccccc23)CC1 | > 10
18 | O=C(O)c1ccccc1OCCN1CCC(c2cn(Cc3ccco3)c3cc(F)ccc23)CC1 | > 10
19 | O=C(O)c1ccccc1OCCN1CCC(c2cn(CCc3ccccn3)c3ccccc23)CC1 | > 10
20 | CCOCCn1cc(C2CCN(CCOc3ccccc3C(=O)O)CC2)c2cccc(C)c21 | 7.6
21 | O=C(O)c1cccc(CN2CCC(c3cn(Cc4cccs4)c4ccccc34)CC2)c1 | > 10
22 | CCOCCn1cc(C2CCN(CCOc3ccc(C(C)=O)cc3C(=O)O)CC2)c2ccccc21 | > 10
23 | CCOCCn1cc(C2CCN(CCOc3ccccc3C(=O)O)CC2)c2cc(F)ccc21 | 10
24 | O=C(O)c1ccccc1OCCN1CCC(c2cn(Cc3ccc(Cl)s3)c3cc(F)ccc23)CC1 | > 10
25 | O=C(O)c1ccccc1OCCN1CCC(c2cn(CCC3COCCO3)c3ccccc23)CC1 (stereo unspecified) | 6.2
26 | O=C(O)c1ccccc1OCCN1CCC(c2cn(CC3CC3)c3cc(F)ccc23)CC1 | > 10

The molecules below were run on Rattus norvegicus (assay: Inhibition of increase in histamine-induced cutaneous vascular permeability in orally dosed Wistar rat model after 4 hrs). Details: po.
Assay type: functional
In short: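 Fasted male rats (150-175 g; n=5 per condition) dosed orally in 0.5% methylcellulose/0.1% Tween 80. At 4 h, under light ether, received four intradermal injections of 5 µg histamine, then 0.5% Evans Blue iv. Killed 1 h later. Papule area from maximum and minimum diameters (ellipse); inhibition of papule area; ED50 (mg/kg, po).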

Row | Compound | ED50 [mg/kg]
27 | C=CCn1cc(C2CCN(CCOc3ccccc3C(=O)O)CC2)c2ccccc21 | 3
28 | O=C(O)c1ccccc1OCCN1CCC(c2cn(Cc3ccc(Cl)s3)c3ccccc23)CC1 | 3
29 | COCCn1cc(C2CCN(CCOc3ccccc3C(=O)O)CC2)c2ccccc21 | 1.1
30 | COc1ccc(CN2CCC(c3cn(Cc4ccoc4)c4cc(F)ccc34)CC2)cc1C(=O)O | 0.02
31 | O=C(O)c1ccccc1OCCN1CCC(c2cn(CC3CC3)c3ccccc23)CC1 | 0.6
32 | COCCn1cc(C2CCN(Cc3ccc(OC)c(C(=O)O)c3)CC2)c2ccc(F)cc21 | 0.06
33 | COc1ccc(CN2CCC(c3cn(Cc4ccc(Cl)s4)c4cc(F)ccc34)CC2)cc1C(=O)O | 0.19
34 | O=C(O)c1ccccc1OCCN1CCC(c2cn(Cc3ccco3)c3ccccc23)CC1 | 3
35 | CCOCCn1cc(C2CCN(Cc3ccc(OC)c(C(=O)O)c3)CC2)c2ccccc21 | 0.02
36 | O=C(O)c1ccccc1OCCN1CCC(c2cn(Cc3ccco3)c3cc(F)ccc23)CC1 | 0.32
37 | O=C(O)c1cccc(CN2CCC(c3cn(Cc4cccs4)c4ccccc34)CC2)c1 | 3
38 | CCOCCn1cc(C2CCN(Cc3cccc(C(=O)O)c3)CC2)c2ccccc21 | 0.011
39 | O=C(O)c1ccccc1OCCN1CCC(c2cn(Cc3ccc(Cl)s3)c3cc(F)ccc23)CC1 | 1
40 | O=C(O)c1ccccc1OCCN1CCC(c2cn(CCC3COCCO3)c3ccccc23)CC1 (stereo unspecified) | 3
41 | O=C(O)c1ccccc1OCCN1CCC(c2cn(CC3CC3)c3cc(F)ccc23)CC1 | 0.11

The molecules below were run on Rattus norvegicus (assay: Inhibition of increase in histamine-induced cutaneous vascular permeability in orally dosed Wistar rat model after 8 hrs). Details: po.
Assay type: functional
In short: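 Male Wistar rats (150-175 g), fasted, dosed orally in 0.5% methylcellulose/0.1% Tween 80 (10 mL/kg), n=5. At 1 or 8 h after dosing, four intradermal injections of 5 µg histamine were given, plus iv 0.5% Evans Blue. Papule area (ellipse) measured 1 h later. ED50 in mg/kg po.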

Row | Compound | ED50
42 | COc1ccc(CN2CCC(c3cn(Cc4ccoc4)c4cc(F)ccc34)CC2)cc1C(=O)O | 0.037 mg/kg (antagonist)
43 | O=C(O)c1ccccc1OCCN1CCC(c2cn(CC3CC3)c3ccccc23)CC1 | 1.3 mg/kg (antagonist)
44 | COCCn1cc(C2CCN(Cc3ccc(OC)c(C(=O)O)c3)CC2)c2ccc(F)cc21 | 0.02 mg/kg (antagonist)
45 | COc1ccc(CN2CCC(c3cn(Cc4ccc(Cl)s4)c4cc(F)ccc34)CC2)cc1C(=O)O | 0.09 mg/kg (antagonist)
46 | O=C(O)c1ccccc1OCCN1CCC(c2cn(Cc3ccco3)c3cc(F)ccc23)CC1 | 2.2 mg/kg (antagonist)
47 | O=C(O)c1ccccc1OCCN1CCC(c2cn(CC3CC3)c3cc(F)ccc23)CC1 | 0.5 mg/kg (antagonist)

These molecules were tested against Histamine H1 receptor (Mus musculus) (UniProt P70174) (assay: Ex vivo displacement of [3H]mepyramine from brain histamine H1 receptor in orally dosed Swiss Albino mouse). Details: not given.
Assay type: functional, organism-based
In short: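 Overnight-fasted male mice (20-25 g) dosed orally at several doses (0.5% methylcellulose/0.1% Tween 80, 10 mL/kg), killed 90 min later. Whole brain homogenised in ice-cold 0.05 M Na+/K+ phosphate pH 7.4; aliquots incubated in triplicate with 2 nM final [3H]-mepyramine, 40 min at 30 °C, then filtered. Nonspecific binding from 30 mg/kg po D-chlorpheniramine; total binding from vehicle. Three animals per dose; ED50 reported.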

Chain of Histamine H1 receptor (Mus musculus) (P70174 whole entry): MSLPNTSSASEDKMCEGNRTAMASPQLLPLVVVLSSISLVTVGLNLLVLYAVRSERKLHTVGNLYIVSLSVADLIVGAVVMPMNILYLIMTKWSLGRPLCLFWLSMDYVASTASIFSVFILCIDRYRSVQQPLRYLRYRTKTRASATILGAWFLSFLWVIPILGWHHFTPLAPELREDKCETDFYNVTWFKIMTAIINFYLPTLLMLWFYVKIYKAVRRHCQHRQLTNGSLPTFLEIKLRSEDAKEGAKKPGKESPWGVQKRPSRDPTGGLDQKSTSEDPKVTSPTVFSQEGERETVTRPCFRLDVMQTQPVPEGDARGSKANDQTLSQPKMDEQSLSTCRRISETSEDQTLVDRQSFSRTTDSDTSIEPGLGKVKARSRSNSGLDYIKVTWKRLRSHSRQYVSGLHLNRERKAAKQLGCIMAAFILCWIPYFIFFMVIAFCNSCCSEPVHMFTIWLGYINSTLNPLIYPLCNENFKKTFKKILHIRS

Row | Compound | ED50 [mg/kg]
48 | COc1ccc(CN2CCC(c3cn(Cc4ccoc4)c4cc(F)ccc34)CC2)cc1C(=O)O | 7
49 | O=C(O)c1ccccc1OCCN1CCC(c2cn(CC3CC3)c3ccccc23)CC1 | > 100
50 | COCCn1cc(C2CCN(Cc3ccc(OC)c(C(=O)O)c3)CC2)c2ccc(F)cc21 | 4
51 | COc1ccc(CN2CCC(c3cn(Cc4ccc(Cl)s4)c4cc(F)ccc34)CC2)cc1C(=O)O | 5.5
